Measurements reported in article PMC6008213 (Biochemistry, 2018).
Substitutions are numbered along the chain they refer to.

Experiments:
[1] = target: TG2; details: reported value; cited from earlier work
[2] = target: T1, human TG2 (Homo sapiens, UniProt P21980); test: TG2 transamidation activity assay; format: biochemical
T1 sequence (P21980 1-687): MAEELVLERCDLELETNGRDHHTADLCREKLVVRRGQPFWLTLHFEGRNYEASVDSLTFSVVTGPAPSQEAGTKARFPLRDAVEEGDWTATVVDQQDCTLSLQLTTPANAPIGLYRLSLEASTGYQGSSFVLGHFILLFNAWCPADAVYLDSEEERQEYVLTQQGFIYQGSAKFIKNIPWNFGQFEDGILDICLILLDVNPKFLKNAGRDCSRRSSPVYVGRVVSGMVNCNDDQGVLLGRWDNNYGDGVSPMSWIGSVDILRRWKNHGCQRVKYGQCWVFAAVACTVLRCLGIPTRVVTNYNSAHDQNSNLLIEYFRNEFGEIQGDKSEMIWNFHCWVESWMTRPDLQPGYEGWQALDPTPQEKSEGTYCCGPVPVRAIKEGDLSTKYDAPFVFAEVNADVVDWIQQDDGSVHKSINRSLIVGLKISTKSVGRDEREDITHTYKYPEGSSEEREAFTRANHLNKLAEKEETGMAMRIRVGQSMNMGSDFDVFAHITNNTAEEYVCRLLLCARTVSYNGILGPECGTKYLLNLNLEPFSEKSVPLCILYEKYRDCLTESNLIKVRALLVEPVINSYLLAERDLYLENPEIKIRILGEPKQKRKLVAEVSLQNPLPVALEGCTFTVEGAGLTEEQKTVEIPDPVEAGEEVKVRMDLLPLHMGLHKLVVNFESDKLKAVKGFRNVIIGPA
Outline: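 Transamidation was measured with TG2 immobilized on fibronectin, in 50 mM Tris, 1 mM EDTA, pH 7.6, 22 °C. After timed exposure to oxidant, activity was read relative to untreated enzyme. Single-exponential fits gave k′. Ki and kinh/Ki came from the dependence of k′ on inhibitor concentration.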

[3] = target: T1, human TG2; test: TG2 deamidation activity assay; format: biochemical; details: for kinh/Ki (bimolecular rate constant for TG2 oxidation): deamidation activity assay, 50 mM Tris, 1 mM EDTA, TG2 10 μM
Outline: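 Human TG2 was expressed in and purified from E. coli and held at 10 μM in 50 mM Tris, 1 mM EDTA, pH 7.6, 22 °C, with disulfide oxidant. Aliquots taken at 2.5–120 min were diluted 10-fold into assay buffer. Deamidation activity was read relative to oxidant-free enzyme, in three technical replicates. Single-exponential fits gave k′. kinh/Ki came from the slope of k′ versus [I0], and Ki from fitting k′ versus [I0].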

[4] = target: T2, C230S mutant of human TG2 (Homo sapiens, UniProt P21980, C230S); test: Deamidation activity of the C230S mutant of TG2 after cystamine treatment; format: biochemical; details: 10-fold molar excess of cystamine, 30 min; pH 7.6, 22 °C
T2 sequence (P21980 1-687 C230S): T1 sequence (P21980 1-687) with C230S

In the case of `O=C(NC[C@@H]1CC(Br)=NO1)[C@@H]1CCCN1C(=O)OCc1cnc2ccccc2c1` [ERW1041E], the kinh/Ki [1] is given as 267 M⁻¹ s⁻¹.

In the case of `NCCSSCCN` [cystamine], the Ki [2] is reported as > 100 µM, the “kinh/Ki (bimolecular rate constant for TG2 oxidation)” value ([2]; transamidation activity assay, 50 mM Tris, 1 mM EDTA, pH 7.6, 22 °C (disulfiram: TG2 50 nM, disulfiram 10 μM, 2.5% DMSO)) is reported as 28.3 M⁻¹ s⁻¹ and the Ki [3] is reported as > 600 µM. For the same molecule, the “inactivation of WT TG2 (deamidation activity)” value ([3]; 10-fold molar excess of cystamine, 30 min, pH 7.6, 22 °C) was “completely inactivated”, the “kinh/Ki (bimolecular rate constant for TG2 oxidation)” value ([3]; pH 7.6, 22 °C) was 20 M⁻¹ s⁻¹ and the “retained deamidation activity of C230S mutant” value [4] was > 85%.

For `N[C@@H](CSSC[C@H](N)C(=O)O)C(=O)O` [cystine], the “kinh/Ki (bimolecular rate constant for TG2 oxidation)” value ([3]; pH 7.6, 22 °C) was 4.83 M⁻¹ s⁻¹.
